According to ChEMBL document CHEMBL1240399 (Antimicrob Agents Chemother, 2010):
In brackets after ≈: the same amount, converted by molar mass.

Experiments:
Escherichia coli [1] = test: Antibacterial activity against Escherichia coli DH5alpha pB-ges-13 plasmid; format: functional
Escherichia coli [2] = test: Antibacterial activity against Escherichia coli DH5alpha pB-ges-1; format: functional
Escherichia coli [3] = test: Antibacterial activity against Escherichia coli DH5alpha; format: functional
Escherichia coli [4] = test: Antibacterial activity against Escherichia coli DH5alpha in presence of 2 ug/ml clavulanic acid; format: functional
Escherichia coli [5] = test: Antibacterial activity against Escherichia coli DH5alpha pB-ges-13 plasmid in presence of 2 ug/ml clavulanic acid; format: functional
Pseudomonas aeruginosa [6] = test: Antibacterial activity against Pseudomonas aeruginosa NL68 expressing GES-13 beta lactamase; format: functional
Pseudomonas aeruginosa [7] = test: microbe, parasite or virus in culture; details: NL68
Escherichia coli [8] = test: Antibacterial activity against Escherichia coli DH5alpha pB-ges-1in presence of 2 ug/ml clavulanic acid; format: functional
Pseudomonas aeruginosa [9] = test: Antibacterial activity against Pseudomonas aeruginosa NL68 expressing GES-13 beta lactamase in presence of 4 ug/ml Tazobactam; format: functional
Beta-lactamase GES-13 = Beta-lactamase GES-13 (Pseudomonas aeruginosa, UniProt D1MIX9); test: Inhibition of Pseudomonas aeruginosa GES-13 beta lactamase
Outline: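 GES-13 purified from E. coli DH5α carrying pB-ges13: sonicated in 20 mM Tris pH 8.0, then Q-Sepharose and S-Sepharose chromatography, >95% pure by SDS-PAGE. Enzyme preincubated with a range of inhibitor concentrations for 3 min at 30°C. Residual hydrolysis of 100 μM cephalothin reporter followed spectrophotometrically. Value given as IC50.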

Escherichia coli [10] = test: microbe, parasite or virus in culture; details: DH5alpha
Escherichia coli [11] = test: microbe, parasite or virus in culture; details: DH5alpha; remark: listed apart in the source
Escherichia coli [12] = test: microbe, parasite or virus in culture; details: DH5alpha; remark: listed apart in the source

Beta-lactamase GES-13, sequence (D1MIX9 whole entry): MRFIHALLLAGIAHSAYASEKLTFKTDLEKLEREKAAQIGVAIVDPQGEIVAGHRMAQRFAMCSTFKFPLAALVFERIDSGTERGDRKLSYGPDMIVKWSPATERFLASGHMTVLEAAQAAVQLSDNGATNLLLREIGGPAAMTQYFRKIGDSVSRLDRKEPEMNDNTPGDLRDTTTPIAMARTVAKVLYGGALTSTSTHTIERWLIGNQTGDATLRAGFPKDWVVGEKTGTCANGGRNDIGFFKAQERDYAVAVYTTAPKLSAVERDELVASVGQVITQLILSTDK

SMILES | MIC (Escherichia coli [1]) | MIC (Escherichia coli [2]) | MIC (Escherichia coli [3]) | MIC (Escherichia coli [4]) | MIC (Escherichia coli [5]) | MIC (Pseudomonas aeruginosa [6]) | MIC (Pseudomonas aeruginosa [7]) | MIC (Escherichia coli [8]) | MIC (Pseudomonas aeruginosa [9]) | IC50 (Beta-lactamase GES-13) | MIC (Escherichia coli [10]) | MIC (Escherichia coli [11]) | MIC (Escherichia coli [12])
CO[C@@]1(NC(=O)Cc2cccs2)C(=O)N2C(C(=O)O)=C(COC(N)=O)CS[C@@H]21 [CEFOXITIN] | 8 µg/mL (≈ 18.7 µM) | 8 µg/mL (≈ 18.7 µM) | 4 µg/mL (≈ 9.36 µM) | – | – | – | – | – | – | – | – | – | –
CC1(C)S[C@@H]2[C@H](NC(=O)[C@H](C(=O)O)c3ccsc3)C(=O)N2[C@H]1C(=O)O [TICARCILLIN] | ≥ 512 µg/mL | ≥ 512 µg/mL | 2 µg/mL (≈ 5.2 µM) | 2 µg/mL | 16 µg/mL | ≥ 512 µg/mL | ≥ 512 µg/mL | 32 µg/mL | – | – | – | – | –
C[C@@H](O)[C@H]1C(=O)N2C(C(=O)O)=C(SCCNC=N)C[C@H]12 [IMIPENEM ANHYDROUS] | – | – | – | – | – | 16 µg/mL (≈ 53.4 µM) | – | – | 16 µg/mL | 150 nM | – | – | –
CC(C)(O/N=C(\C(=O)N[C@@H]1C(=O)N2C(C(=O)[O-])=C(C[n+]3ccccc3)CS[C@H]12)c1csc(N)n1)C(=O)O [CEFTAZIDIME] | ≥ 512 µg/mL | 256 µg/mL (≈ 468 µM) | 0.5 µg/mL (≈ 0.915 µM) | 0.5 µg/mL | 16 µg/mL | ≥ 512 µg/mL | ≥ 512 µg/mL | 16 µg/mL | 256 µg/mL | – | 16 µg/mL (≈ 29.3 µM) | 4 µg/mL (≈ 7.32 µM) | 0.5 µg/mL (≈ 0.915 µM)
CO/N=C(\C(=O)N[C@@H]1C(=O)N2C(C(=O)O)=C(COC(N)=O)CS[C@H]12)c1ccco1 [CEFUROXIME] | ≥ 512 µg/mL | ≥ 512 µg/mL | 2 µg/mL (≈ 4.71 µM) | – | – | – | – | – | – | – | – | – | –
CCN1CCN(C(=O)N[C@@H](C(=O)N[C@@H]2C(=O)N3[C@@H]2SC(C)(C)[C@@H]3C(=O)O)c2ccccc2)C(=O)C1=O [PIPERACILLIN] | 64 µg/mL (≈ 124 µM) | 64 µg/mL (≈ 124 µM) | 1 µg/mL (≈ 1.93 µM) | – | – | 256 µg/mL (≈ 495 µM) | – | – | 128 µg/mL | – | 16 µg/mL (≈ 30.9 µM) | 2 µg/mL (≈ 3.86 µM) | 0.5 µg/mL (≈ 0.966 µM)
N[C@@H](C(=O)N[C@@H]1C(=O)N2C(C(=O)O)=C(Cl)CS[C@H]12)c1ccccc1 [CEFACLOR ANHYDROUS] | ≥ 512 µg/mL | ≥ 512 µg/mL | 4 µg/mL (≈ 10.9 µM) | – | – | – | – | – | – | – | – | – | –
C[C@@H](O)[C@H]1C(=O)N2C(C(=O)O)=C(S[C@@H]3CN[C@H](C(=O)N(C)C)C3)[C@H](C)[C@H]12 [MEROPENEM] | ≤ 0.06 µg/mL | ≤ 0.06 µg/mL | ≤ 0.06 µg/mL | – | – | 32 µg/mL (≈ 83.4 µM) | – | – | – | – | – | – | –
CC1(C)S[C@@H]2[C@H](NC(=O)[C@H](N)c3ccc(O)cc3)C(=O)N2[C@H]1C(=O)O [AMOXICILLIN] | ≥ 512 µg/mL | ≥ 512 µg/mL | 2 µg/mL (≈ 5.47 µM) | 2 µg/mL | 32 µg/mL | – | – | 64 µg/mL | – | – | – | – | –
CO/N=C(\C(=O)N[C@@H]1C(=O)N2C(C(=O)O)=C(CSc3nc(=O)c(O)nn3C)CS[C@H]12)c1csc(N)n1 [CEFTRIAXONE] | 16 µg/mL (≈ 28.9 µM) | 16 µg/mL (≈ 28.9 µM) | 0.12 µg/mL (≈ 0.216 µM) | – | – | – | – | – | – | – | – | – | –
CO/N=C(\C(=O)N[C@@H]1C(=O)N2C(C(=O)[O-])=C(C[N+]3(C)CCCC3)CS[C@H]12)c1csc(N)n1 | – | 1 µg/mL (≈ 2.08 µM) | – | – | – | 64 µg/mL (≈ 133 µM) | – | – | – | – | – | – | –
C[C@H]1[C@H](NC(=O)/C(=N\OC(C)(C)C(=O)O)c2csc(N)n2)C(=O)N1S(=O)(=O)O [AZTREONAM] | 8 µg/mL (≈ 18.4 µM) | 1 µg/mL (≈ 2.3 µM) | – | – | – | – | – | – | – | – | – | – | –
CO/N=C(\C(=O)N[C@@H]1C(=O)N2C(C(=O)O)=C(COC(C)=O)CS[C@H]12)c1csc(N)n1 [CEFOTAXIME] | 8 µg/mL (≈ 17.6 µM) | 4 µg/mL (≈ 8.78 µM) | 0.12 µg/mL (≈ 0.263 µM) | – | – | – | – | – | – | – | – | – | –
